A short description of series [1]: Metabolic stability in human serum assessed as full length product remaining after 10 mins by HPLC. Conditions: read-out: Stability. The series is classed as ADME, cell-free. Summed up: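 About 0.5 A260 units compound in 1% human serum in PBS, 37 °C; aliquot taken at 10 min, analysed by anion-exchange HPLC for percent intact full-length product.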
For series [2], the target named is T1, Toll-like receptor 8 (Homo sapiens) (UniProt Q9NR97).
T1 sequence (whole entry): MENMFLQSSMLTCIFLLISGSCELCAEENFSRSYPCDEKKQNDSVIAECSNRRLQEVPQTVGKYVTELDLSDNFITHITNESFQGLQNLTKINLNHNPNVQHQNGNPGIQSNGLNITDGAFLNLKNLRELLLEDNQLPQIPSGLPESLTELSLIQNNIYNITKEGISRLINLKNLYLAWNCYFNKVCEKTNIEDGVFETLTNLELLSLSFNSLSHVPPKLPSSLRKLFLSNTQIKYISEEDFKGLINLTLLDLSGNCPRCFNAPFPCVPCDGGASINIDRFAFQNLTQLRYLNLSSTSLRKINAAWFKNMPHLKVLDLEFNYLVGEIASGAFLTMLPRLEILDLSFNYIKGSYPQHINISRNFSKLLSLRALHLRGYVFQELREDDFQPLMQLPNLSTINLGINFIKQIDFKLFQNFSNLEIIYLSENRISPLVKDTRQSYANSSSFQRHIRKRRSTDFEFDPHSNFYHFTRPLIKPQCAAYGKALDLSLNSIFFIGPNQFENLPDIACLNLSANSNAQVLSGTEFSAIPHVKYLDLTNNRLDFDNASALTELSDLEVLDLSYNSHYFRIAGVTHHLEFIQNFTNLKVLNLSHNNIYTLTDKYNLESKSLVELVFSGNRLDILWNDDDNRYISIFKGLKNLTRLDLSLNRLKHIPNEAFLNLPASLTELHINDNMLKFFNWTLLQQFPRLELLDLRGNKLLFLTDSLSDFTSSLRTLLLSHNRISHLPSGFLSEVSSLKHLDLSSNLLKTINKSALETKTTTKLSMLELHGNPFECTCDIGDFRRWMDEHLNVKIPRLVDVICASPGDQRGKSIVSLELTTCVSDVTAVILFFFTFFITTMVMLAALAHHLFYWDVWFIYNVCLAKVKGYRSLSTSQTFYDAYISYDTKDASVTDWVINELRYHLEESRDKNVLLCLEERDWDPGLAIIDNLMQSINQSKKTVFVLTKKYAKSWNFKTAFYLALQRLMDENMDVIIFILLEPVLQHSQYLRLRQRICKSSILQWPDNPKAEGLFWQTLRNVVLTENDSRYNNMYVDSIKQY
Briefly: Activation of human TLR8 expressed in HEK293XL assessed as fold induction of NF-kappaB activity at 50 ug/ml after 18 hrs by reporter gene assay relative to control. Summed up: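 HEK293 cells stably expressing human TLR7 or TLR8, transiently transfected with SEAP reporter plasmid; medium replaced, SIMRA compounds added, 18 h incubation. Supernatant SEAP measured by QuantiBlue; expressed as fold increase in NF-κB activity over PBS control. Tabulated data at 50 μg/mL, representative of three independent experiments.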
(In general: Reporter assays use an easily measured gene product as a stand-in for the process of interest.)

The species named for a further series is Homo sapiens. The experiment in a line: Ratio of human TLR7 activity to human TLR8 activity. The method, boiled down: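 TLR7/TLR8 ratio computed from fold NF-κB (SEAP reporter) activation in HEK293 cells stably expressing human TLR7 versus TLR8, compounds at 50 μg/mL, 18 h exposure; representative of three independent experiments.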
Series [3] deals with Toll-like receptor 3 (Homo sapiens) (UniProt O15455). The experiment in a line: Activation of human TLR3 expressed in HEK293 assessed as induction of NF-kappaB activity reporter gene assay. The series is classed as cell-based.
The test system of another series is PBMC. Briefly: Immunomodulatory activity in human PBMC assessed as induction of IFN-alpha at 100 ug/ml after 24 hrs.

This is an account of results in ChEMBL document CHEMBL1154352, “Toll-like receptor 7 selective synthetic oligoribonucleotide agonists: synthesis and structure-activity relationship studies” (J Med Chem, 2009).

Active and inactive are the calls of the source. The rule behind the calls is not given here.

Chain of Toll-like receptor 3 (Homo sapiens) (O15455 whole entry): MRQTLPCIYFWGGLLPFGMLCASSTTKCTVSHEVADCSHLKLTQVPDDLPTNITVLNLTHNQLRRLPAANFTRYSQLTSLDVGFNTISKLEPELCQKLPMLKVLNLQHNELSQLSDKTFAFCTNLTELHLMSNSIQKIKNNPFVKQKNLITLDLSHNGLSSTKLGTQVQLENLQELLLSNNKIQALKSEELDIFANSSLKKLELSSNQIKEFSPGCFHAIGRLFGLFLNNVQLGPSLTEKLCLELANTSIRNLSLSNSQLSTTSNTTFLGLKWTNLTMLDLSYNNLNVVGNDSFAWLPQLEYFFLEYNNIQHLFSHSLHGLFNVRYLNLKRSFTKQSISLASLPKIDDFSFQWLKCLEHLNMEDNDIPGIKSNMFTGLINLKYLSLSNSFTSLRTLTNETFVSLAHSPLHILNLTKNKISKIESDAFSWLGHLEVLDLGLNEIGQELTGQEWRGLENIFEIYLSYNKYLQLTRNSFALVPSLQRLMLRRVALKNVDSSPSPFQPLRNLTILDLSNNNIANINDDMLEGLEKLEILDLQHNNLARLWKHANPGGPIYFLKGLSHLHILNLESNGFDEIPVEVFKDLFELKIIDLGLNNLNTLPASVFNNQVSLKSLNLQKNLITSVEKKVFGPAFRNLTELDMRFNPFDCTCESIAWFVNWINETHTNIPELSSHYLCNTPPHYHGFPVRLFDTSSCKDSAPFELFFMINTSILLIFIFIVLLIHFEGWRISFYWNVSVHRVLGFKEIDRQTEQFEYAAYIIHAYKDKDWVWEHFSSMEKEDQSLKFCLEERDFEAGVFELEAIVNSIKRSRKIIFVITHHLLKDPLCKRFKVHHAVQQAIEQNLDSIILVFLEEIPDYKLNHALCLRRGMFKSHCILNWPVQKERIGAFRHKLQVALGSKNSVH

In the case of `Nc1ccn([C@@H]2O[C@H](COP(=O)(S)O[C@H]3[C@@H](O)[C@H](n4cnc5c(N)ncnc54)O[C@@H]3CO)[C@@H](OP(=O)(S)OC[C@H]3O[C@@H](n4ccc5c(=O)[nH]c(N)nc54)[C@H](O)[C@@H]3OP(=O)(S)OC[C@H]3O[C@@H](n4ccc(N)nc4=O)[C@H](O)[C@@H]3OP(=O)(S)OC[C@H]3O[C@@H](n4ccc(=O)[nH]c4=O)[C@H](O)[C@@H]3OP(=O)(S)OC[C@H]3O[C@@H](n4ccc5c(=O)[nH]c(N)nc54)[C@H](O)[C@@H]3OP(=O)(S)OC[C@H]3O[C@@H](n4cnc5c(N)ncnc54)[C@H](O)[C@@H]3OP(=O)(S)OC[C@H]3O[C@@H](n4ccc5c(=O)[nH]c(N)nc54)[C@H](O)[C@@H]3OP(=O)(S)OC[C@H]3O[C@@H](n4ccc(N)nc4=O)[C@H](O)[C@@H]3OP(=O)(S)OC[C@H]3O[C@@H](n4ccc(=O)[nH]c4=O)[C@H](O)[C@@H]3OP(=O)(S)OC[C@H]3O[C@@H](n4ccc(=O)[nH]c4=O)[C@H](O)[C@@H]3OP(=O)(S)OCC(O)COP(=O)(S)O[C@H]3[C@@H](O)[C@H](n4ccc(=O)[nH]c4=O)O[C@@H]3COP(=O)(S)O[C@H]3[C@@H](O)[C@H](n4ccc(=O)[nH]c4=O)O[C@@H]3COP(=O)(S)O[C@H]3[C@@H](O)[C@H](n4ccc(N)nc4=O)O[C@@H]3COP(=O)(S)O[C@H]3[C@@H](O)[C@H](n4ccc5c(=O)[nH]c(N)nc54)O[C@@H]3COP(=O)(S)O[C@H]3[C@@H](O)[C@H](n4cnc5c(N)nc(N)nc54)O[C@@H]3COP(=O)(S)O[C@H]3[C@@H](O)[C@H](n4ccc5c(=O)[nH]c(N)nc54)O[C@@H]3COP(=O)(S)O[C@H]3[C@@H](O)[C@H](n4ccc(=O)[nH]c4=O)O[C@@H]3COP(=O)(S)O[C@H]3[C@@H](O)[C@H](n4ccc(N)nc4=O)O[C@@H]3COP(=O)(S)O[C@H]3[C@@H](O)[C@H](n4ccc5c(=O)[nH]c(N)nc54)O[C@@H]3COP(=O)(S)O[C@H]3[C@@H](O)[C@H](n4ccc(N)nc4=O)O[C@@H]3COP(=O)(S)O[C@H]3[C@@H](O)[C@H](n4cnc5c(N)ncnc54)O[C@@H]3CO)[C@H]2O)c(=O)n1` (stereo not given in full), the remaining at 10 min in series [1] amounted to 78%. Moreover, in series [2], the fold change (FC) turned out to be 0.9. Besides, the Ratio in the series filed under Homo sapiens is 29.6. Further, the result in series [3] was inactive. Also, the IFN-alpha in the series on PBMC amounted to 188 pg/mL.
With `Nc1ccn([C@@H]2O[C@H](CO)[C@@H](OP(=O)(S)OC[C@H]3O[C@@H](n4ccc(=O)[nH]c4=O)[C@H](O)[C@@H]3OP(=O)(S)OC[C@H]3O[C@@H](n4ccc5c(=O)[nH]c(N)nc54)[C@H](O)[C@@H]3OP(=O)(S)OC[C@H]3O[C@@H](n4cnc5c(N)ncnc54)[C@H](O)[C@@H]3OP(=O)(S)OC[C@H]3O[C@@H](n4ccc5c(=O)[nH]c(N)nc54)[C@H](O)[C@@H]3OP(=O)(S)OC[C@H]3O[C@@H](n4cnc5c(N)ncnc54)[C@H](O)[C@@H]3OP(=O)(S)OC[C@H]3O[C@@H](n4cnc5c(N)ncnc54)[C@H](O)[C@@H]3OP(=O)(S)OC[C@H]3O[C@@H](n4ccc5c(=O)[nH]c(N)nc54)[C@H](O)[C@@H]3OP(=O)(S)OC[C@H]3O[C@@H](n4ccc(N)nc4=O)[C@H](O)[C@@H]3OP(=O)(S)OC[C@H]3O[C@@H](n4ccc(=O)[nH]c4=O)[C@H](O)[C@@H]3OP(=O)(S)OC[C@H]3O[C@@H](n4ccc(=O)[nH]c4=O)[C@H](O)[C@@H]3OP(=O)(S)OCC(O)COP(=O)(S)O[C@H]3[C@@H](O)[C@H](n4ccc(=O)[nH]c4=O)O[C@@H]3COP(=O)(S)O[C@H]3[C@@H](O)[C@H](n4ccc(=O)[nH]c4=O)O[C@@H]3COP(=O)(S)O[C@H]3[C@@H](O)[C@H](n4ccc(N)nc4=O)O[C@@H]3COP(=O)(S)O[C@H]3[C@@H](O)[C@H](n4ccc5c(=O)[nH]c(N)nc54)O[C@@H]3COP(=O)(S)O[C@H]3[C@@H](O)[C@H](n4cnc5c(N)ncnc54)O[C@@H]3COP(=O)(S)O[C@H]3[C@@H](O)[C@H](n4cnc5c(N)ncnc54)O[C@@H]3COP(=O)(S)O[C@H]3[C@@H](O)[C@H](n4ccc5c(=O)[nH]c(N)nc54)O[C@@H]3COP(=O)(S)O[C@H]3[C@@H](O)[C@H](n4cnc5c(N)ncnc54)O[C@@H]3COP(=O)(S)O[C@H]3[C@@H](O)[C@H](n4ccc5c(=O)[nH]c(N)nc54)O[C@@H]3COP(=O)(S)O[C@H]3[C@@H](O)[C@H](n4ccc(=O)[nH]c4=O)O[C@@H]3COP(=O)(S)O[C@H]3[C@@H](O)[C@H](n4ccc(N)nc4=O)O[C@@H]3CO)[C@H]2O)c(=O)n1` (stereo not given in full), in series [1], the remaining at 10 min turned out to be 72%. In series [2], the fold change (FC) came out at 0.4. Besides, in the series listed under Homo sapiens, the Ratio stood at 69. Also, the result in series [3] was inactive. Besides, the IFN-alpha with PBMC was found to be 123 pg/mL.
The matching figures for `Nc1ccn([C@@H]2O[C@H](CO)[C@@H](OP(=O)(S)OC[C@H]3O[C@@H](n4ccc(=O)[nH]c4=O)[C@H](O)[C@@H]3OP(=O)(S)OC[C@H]3O[C@@H](n4ccc(=O)[nH]c4=O)[C@H](O)[C@@H]3OP(=O)(S)OC[C@H]3O[C@@H](n4ccc5c(=O)[nH]c(N)nc54)[C@H](O)[C@@H]3OP(=O)(S)OC[C@H]3O[C@@H](n4ccc(=O)[nH]c4=O)[C@H](O)[C@@H]3OP(=O)(S)OC[C@H]3O[C@@H](n4ccc5c(=O)[nH]c(N)nc54)[C@H](O)[C@@H]3OP(=O)(S)OC[C@H]3O[C@@H](n4cnc5c(N)ncnc54)[C@H](O)[C@@H]3OP(=O)(S)OC[C@H]3O[C@@H](n4ccc5c(=O)[nH]c(N)nc54)[C@H](O)[C@@H]3OP(=O)(S)OC[C@H]3O[C@@H](n4ccc(N)nc4=O)[C@H](O)[C@@H]3OP(=O)(S)OC[C@H]3O[C@@H](n4ccc(=O)[nH]c4=O)[C@H](O)[C@@H]3OP(=O)(S)OC[C@H]3O[C@@H](n4ccc(=O)[nH]c4=O)[C@H](O)[C@@H]3OP(=O)(S)OCC(O)COP(=O)(S)O[C@H]3[C@@H](O)[C@H](n4ccc(=O)[nH]c4=O)O[C@@H]3COP(=O)(S)O[C@H]3[C@@H](O)[C@H](n4ccc(=O)[nH]c4=O)O[C@@H]3COP(=O)(S)O[C@H]3[C@@H](O)[C@H](n4ccc(N)nc4=O)O[C@@H]3COP(=O)(S)O[C@H]3[C@@H](O)[C@H](n4ccc5c(=O)[nH]c(N)nc54)O[C@@H]3COP(=O)(S)O[C@H]3[C@@H](O)[C@H](n4cnc5c(N)ncnc54)O[C@@H]3COP(=O)(S)O[C@H]3[C@@H](O)[C@H](n4ccc5c(=O)[nH]c(N)nc54)O[C@@H]3COP(=O)(S)O[C@H]3[C@@H](O)[C@H](n4ccc(=O)[nH]c4=O)O[C@@H]3COP(=O)(S)O[C@H]3[C@@H](O)[C@H](n4ccc5c(=O)[nH]c(N)nc54)O[C@@H]3COP(=O)(S)O[C@H]3[C@@H](O)[C@H](n4ccc(=O)[nH]c4=O)O[C@@H]3COP(=O)(S)O[C@H]3[C@@H](O)[C@H](n4ccc(=O)[nH]c4=O)O[C@@H]3COP(=O)(S)O[C@H]3[C@@H](O)[C@H](n4ccc(N)nc4=O)O[C@@H]3CO)[C@H]2O)c(=O)n1` (stereo not given in full): 85%, 1.5, 19.3, “inactive” and 138 pg/mL.
